Reference: ChEMBL document CHEMBL2407062, “Synthesis and anticancer activities of 5,6,7-trimethoxy-N-phenyl(ethyl)-4-aminoquinazoline derivatives” (Eur J Med Chem, 2013)
The source made the active and inactive calls. The rule behind the calls is not given here.

Tests used:
PC-3 [1] = assay: Growth inhibition of human PC3 cells at 10 uM after 72 hrs by MTT assay relative to control; type: functional; details: Homo sapiens, PC-3, 72 h; read-out: GI
In short: (§1)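 Cells in RPMI 1640 with 10% heat-inactivated FBS, 37 °C, 5% CO2. Seeded at 2 × 10³ cells per well. Compounds dissolved in DMSO, diluted in medium, tested at 1–100 μM for 72 h; 0.1% DMSO control. MTT read-out, absorbance at 595 nm. Mean ± SD of triplicate experiments. IC50 taken from the dose–response curve.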

PC-3 [2] = assay: Induction of apoptosis in human PC3 cells at 10 uM after 24 to 72 hrs by AO/EB staining-based fluorescence microscopic analysis; type: functional, cell-based
In short: (§2)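 PC3 cells seeded at 5 × 10⁴ cells/mL on cover slips, then given fresh medium with 10% FBS plus compound, 10 μM for 24–72 h. HCPT 10 μM positive control. Stained with AO/EB (100 μg/mL) and examined by fluorescence microscopy. Green: live; green-yellow: early apoptotic; orange fragments: late apoptotic; orange without condensed chromatin: necrotic.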

BGC-823 [3] = assay: Growth inhibition of human BGC823 cells at 10 uM after 72 hrs by MTT assay relative to control; type: functional; details: BGC-823, 72 h, read-out: GI; in short: as §1
PC-3 [4] = assay: Induction of apoptosis in human PC3 cells assessed as apoptotic rate after 24 to 72 hrs by annexin-V FITC and propidium iodide staining-based FACS flow cytometric analysis; type: functional, cell-based
In short: (§3)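 PC3 cells exposed to 1, 5 or 10 μM for 24, 48 or 72 h. Controls were 0.1% DMSO and HCPT 10 μM. Cells at 1 × 10⁶/mL washed twice with cold PBS, resuspended in binding buffer, stained with annexin V-FITC and PI. Apoptosis ratio is the sum of early (annexin+/PI−) and late (annexin+/PI+) fractions.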

PC-3 [5] = assay: Growth inhibition of human PC3 cells at 1 uM after 72 hrs by MTT assay relative to control; type: functional; details: Homo sapiens, PC-3, 72 h; read-out: GI; in short: as §1
PC-3 [6] = assay: Induction of apoptosis in human PC3 cells assessed as membrane blebbing at 10 uM after 24 to 72 hrs by AO/EB staining-based fluorescence microscopic analysis; type: functional, cell-based; in short: as §2
PC-3 [7] = assay: Induction of apoptosis in human PC3 cells assessed as apoptotic rate at 1 uM after 72 hrs by annexin-V FITC and propidium iodide staining-based FACS flow cytometric analysis relative to control; type: functional; in short: as §3
PC-3 [8] = assay: Induction of apoptosis in human PC3 cells assessed as apoptotic rate at 10 uM after 24 hrs by annexin-V FITC and propidium iodide staining-based FACS flow cytometric analysis relative to control; type: functional
In short: (§4)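 PC3 cells (RPMI 1640 with 10% heat-inactivated FBS, 37 °C, 5% CO2) exposed to compound for 24, 48 or 72 h; 0.1% DMSO as negative control. Cells at 1 × 10⁶/mL washed twice in cold PBS, resuspended in binding buffer, stained with Annexin V-FITC and PI. Apoptosis ratio is early (Annexin+/PI−) plus late (Annexin+/PI+) apoptotic cells.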

PC-3 [9] = assay: Induction of apoptosis in human PC3 cells assessed as apoptotic rate at 10 uM after 72 hrs by annexin-V FITC and propidium iodide staining-based FACS flow cytometric analysis relative to control; type: functional; in short: as §4
PC-3 [10] = assay: Induction of apoptosis in human PC3 cells assessed as DNA fragmentation at 10 uM by agarose gel electrophoretic analysis; type: functional, cell-based
In short: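 PC3 cells treated at 10 μM. Apoptotic DNA fragments extracted, run on agarose gel electrophoresis, stained with Gold View.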

PC-3 [11] = assay: Growth inhibition of human PC3 cells after 72 hrs by MTT assay; type: functional, cell-based; details: PC-3, 72 h; in short: as §1
PC-3 [12] = assay: Induction of apoptosis in human PC3 cells assessed as apoptotic rate at 1 uM after 24 hrs by annexin-V FITC and propidium iodide staining-based FACS flow cytometric analysis relative to control; type: functional; in short: as §3
[13] = molecular target: T1, Mitogen-activated protein kinase; ERK1/ERK2 (Homo sapiens) (UniProt P27361+P28482); assay: Inhibition of EGF-induced ERK1/2 phosphorylation in human PC3 cells at 1.28 uM incubated for 60 mins prior to EGF-treatment measured after 10 mins by Western blotting analysis; type: cell-based; details: PC-3
In short: (§5)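 PC3 cells grown 36–48 h in RPMI 1640 with 10% FBS at 37 °C, then serum-starved 24 h. Treated with compound for 60 min, then EGF 10 ng/mL for 10 min; quenched on ice. Cells washed with cold PBS and lysed in NP-40/SDS buffer with Na3VO4 and NaF. Run on 10% SDS-PAGE, PVDF blot probed for pERK1/2 with actin as loading control, ECL detection.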

PC-3 [14] = assay: Induction of apoptosis in human PC3 cells assessed as late apoptotic cells at 10 uM after 72 hrs by AO/EB staining-based fluorescence microscopic analysis; type: functional, cell-based; in short: as §2
Bcap37 [15] = assay: Growth inhibition of human Bcap37 cells after 72 hrs by MTT assay; type: functional, cell-based; details: Bcap37, 72 h; in short: as §1
[16] = molecular target: T1, Mitogen-activated protein kinase; ERK1/ERK2 (Homo sapiens); assay: Inhibition of EGF-induced ERK1/2 phosphorylation in human PC3 cells at 10 uM incubated for 60 mins prior to EGF-treatment measured after 10 mins by Western blotting analysis; type: cell-based; details: PC-3; in short: as §5
Bcap37 [17] = assay: Growth inhibition of human Bcap37 cells at 10 uM after 72 hrs by MTT assay relative to control; type: functional; details: Homo sapiens, Bcap37, 72 h; read-out: GI; in short: as §1
PC-3 [18] = assay: Induction of apoptosis in human PC3 cells assessed as apoptotic rate at 5 uM after 24 hrs by annexin-V FITC and propidium iodide staining-based FACS flow cytometric analysis relative to control; type: functional; in short: as §3
PC-3 [19] = assay: Induction of apoptosis in human PC3 cells assessed as apoptotic rate at 1 uM after 48 hrs by annexin-V FITC and propidium iodide staining-based FACS flow cytometric analysis relative to control; type: functional; in short: as §3
PC-3 [20] = assay: Induction of apoptosis in human PC3 cells assessed as apoptotic rate at 5 uM after 48 hrs by annexin-V FITC and propidium iodide staining-based FACS flow cytometric analysis relative to control; type: functional; in short: as §3
BGC-823 [21] = assay: Growth inhibition of human BGC823 cells after 72 hrs by MTT assay; type: functional, cell-based; details: BGC-823, 72 h; in short: as §1
PC-3 [22] = assay: Induction of apoptosis in human PC3 cells assessed as apoptotic rate at 1 to 10 uM by annexin-V FITC and propidium iodide staining-based FACS flow cytometric analysis; type: functional, cell-based; details: TDE = time-dependent effect; in short: as §3
PC-3 [23] = assay: Induction of apoptosis in human PC3 cells assessed as apoptotic cells at 10 uM after 72 hrs by Hoechst 33258 staining-based fluorescence microscopic analysis; type: functional, cell-based
In short: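 PC3 cells treated at 1 and 10 μM for 72 h, then stained with Hoechst 33258 and viewed by fluorescence microscopy. DMSO negative control; HCPT 10 μM for 72 h positive control. Bright blue condensed nuclei were scored as apoptotic.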

PC-3 [24] = assay: Induction of necrosis in human PC3 cells at 10 uM after 72 hrs by AO/EB staining-based fluorescence microscopic analysis; type: cell-based; details: pc-3, 72 h; in short: as §2
PC-3 [25] = assay: Induction of apoptosis in human PC3 cells assessed as pycnosis at 10 uM after 24 to 72 hrs by AO/EB staining-based fluorescence microscopic analysis; type: functional, cell-based; in short: as §2
PC-3 [26] = assay: Induction of apoptosis in human PC3 cells assessed as cell budding at 10 uM after 24 to 72 hrs by AO/EB staining-based fluorescence microscopic analysis; type: functional; in short: as §2
BGC-823 [27] = assay: Growth inhibition of human BGC823 cells at 1 uM after 72 hrs by MTT assay relative to control; type: functional; details: BGC-823, 72 h, read-out: GI; in short: as §1
PC-3 [28] = assay: Induction of apoptosis in human PC3 cells assessed as apoptotic rate at 5 uM after 72 hrs by annexin-V FITC and propidium iodide staining-based FACS flow cytometric analysis relative to control; type: functional; in short: as §3
Bcap37 [29] = assay: Growth inhibition of human Bcap37 cells at 1 uM after 72 hrs by MTT assay relative to control; type: functional; details: Homo sapiens, Bcap37, 72 h; read-out: GI; in short: as §1
PC-3 [30] = assay: Induction of apoptosis in human PC3 cells assessed as apoptotic rate at 10 uM after 48 hrs by annexin-V FITC and propidium iodide staining-based FACS flow cytometric analysis relative to control; type: functional; in short: as §4
PC-3 [31] = assay: Induction of apoptosis in human PC3 cells assessed as apoptotic rate at 30 uM after 24 hrs by annexin-V FITC and propidium iodide staining-based FACS flow cytometric analysis relative to control; type: functional; in short: as §4
PC-3 [32] = assay: Induction of apoptosis in human PC3 cells assessed as apoptotic rate at 30 uM after 72 hrs by annexin-V FITC and propidium iodide staining-based FACS flow cytometric analysis relative to control; type: functional; in short: as §4
PC-3 [33] = assay: Induction of apoptosis in human PC3 cells assessed as apoptotic rate at 30 uM after 48 hrs by annexin-V FITC and propidium iodide staining-based FACS flow cytometric analysis relative to control; type: functional; in short: as §4
PC-3 [34] = assay: Induction of apoptosis in human PC3 cells assessed as compact nucleus at 10 uM after 72 hrs by Hoechst 33258 staining-based fluorescence microscopic analysis; type: functional, cell-based
In short: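 PC3 cells treated 72 h, then stained with Hoechst 33258 and viewed by fluorescence microscopy. DMSO served as negative control. Live nuclei scored as uniformly light blue; apoptotic nuclei bright blue with condensed chromatin and karyopyknosis.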

PC-3 [35] = assay: Induction of apoptosis in human PC3 cells assessed as apoptotic rate at 20 uM after 48 hrs by annexin-V FITC and propidium iodide staining-based FACS flow cytometric analysis relative to control; type: functional; in short: as §4
PC-3 [36] = assay: Induction of apoptosis in human PC3 cells assessed as apoptotic rate at 20 uM after 72 hrs by annexin-V FITC and propidium iodide staining-based FACS flow cytometric analysis relative to control; type: functional; in short: as §4
PC-3 [37] = assay: Induction of apoptosis in human PC3 cells assessed as apoptotic rate at 20 uM after 24 hrs by annexin-V FITC and propidium iodide staining-based FACS flow cytometric analysis relative to control; type: functional; in short: as §4
PC-3 [38] = assay: Induction of apoptosis in human PC3 cells assessed as pycnosis at 10 uM after 48 hrs by AO/EB staining-based fluorescence microscopic analysis; type: functional, cell-based
In short: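 PC3 cells seeded at 5 × 10⁴ cells/mL on sterile coverslips. Medium replaced with fresh medium plus 10% FBS containing compound, treated 24–72 h. Coverslips inverted onto acridine orange/ethidium bromide stain ([…] as printed) and read by fluorescence microscopy. Live cells scored green, early apoptotic green-yellow, late apoptotic orange, necrotic orange without condensed chromatin.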

T1 sequence (P27361 whole entry, looked up): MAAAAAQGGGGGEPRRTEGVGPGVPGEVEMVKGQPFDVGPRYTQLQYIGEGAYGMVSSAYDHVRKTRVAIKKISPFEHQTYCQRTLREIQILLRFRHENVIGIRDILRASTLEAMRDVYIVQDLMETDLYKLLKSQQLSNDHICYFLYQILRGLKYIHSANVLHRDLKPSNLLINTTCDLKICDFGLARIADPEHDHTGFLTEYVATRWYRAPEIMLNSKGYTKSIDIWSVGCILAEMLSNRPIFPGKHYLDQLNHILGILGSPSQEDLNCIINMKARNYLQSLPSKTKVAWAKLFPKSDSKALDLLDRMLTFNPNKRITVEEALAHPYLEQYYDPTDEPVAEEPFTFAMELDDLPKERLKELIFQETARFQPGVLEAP
T1 sequence (P28482 whole entry, looked up): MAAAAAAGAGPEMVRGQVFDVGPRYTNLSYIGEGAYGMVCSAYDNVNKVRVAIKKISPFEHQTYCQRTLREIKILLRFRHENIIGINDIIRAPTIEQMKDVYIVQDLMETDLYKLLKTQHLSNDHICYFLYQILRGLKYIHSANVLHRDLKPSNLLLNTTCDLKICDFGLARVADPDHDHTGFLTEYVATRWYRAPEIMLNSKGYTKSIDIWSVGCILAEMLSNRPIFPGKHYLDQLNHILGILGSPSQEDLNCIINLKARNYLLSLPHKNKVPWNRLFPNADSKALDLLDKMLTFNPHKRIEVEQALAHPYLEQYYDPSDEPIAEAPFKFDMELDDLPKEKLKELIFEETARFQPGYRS

## COc1cc2ncnc(NCCc3ccccc3F)c2c(OC)c1OC
PC-3 [1]
  inhibition of growth at 10 µM: 90.6%
PC-3 [2]
  Activity: Active
BGC-823 [3]
  inhibition of growth at 10 µM: 88.2%
PC-3 [4]
  Activity: Dose-dependent effect
PC-3 [5]
  inhibition of growth at 1 µM: 22.6%
PC-3 [6]
  Activity: Active
PC-3 [7]
  Activity: 11.6%
PC-3 [8]
  Activity: 10.9%
PC-3 [9]
  Activity: 31.8%
PC-3 [10]
  Activity: Active
PC-3 [11]
  IC50: 6.2 µM
PC-3 [12]
  Activity: 5.1%
[13]
  inhibition: Active
PC-3 [14]
  Activity: Active
Bcap37 [15]
  IC50: 3.1 µM
[16]
  inhibition: Active
Bcap37 [17]
  inhibition of growth at 10 µM: 90.4%
PC-3 [18]
  Activity: 8.2%
PC-3 [19]
  Activity: 9.5%
PC-3 [20]
  Activity: 11.1%
BGC-823 [21]
  IC50: 3.2 µM
PC-3 [22]
  Activity: tde
PC-3 [23]
  Activity: Active
PC-3 [24]
  Activity: Non-toxic
PC-3 [25]
  Activity: Active
PC-3 [26]
  Activity: Active
BGC-823 [27]
  inhibition of growth at 1 µM: 38.7%
PC-3 [28]
  Activity: 19.8%
Bcap37 [29]
  inhibition of growth at 1 µM: 46.5%
PC-3 [30]
  Activity: 16.4%

## CC[C@@]1(O)C(=O)OCc2c1cc1n(c2=O)Cc2cc3cc(O)ccc3nc2-1 [HYDROXYCAMPTOTHECIN]
PC-3 [31]
  Activity: 11.9%
PC-3 [8]
  Activity: 5.7%
PC-3 [9]
  Activity: 17%
PC-3 [32]
  Activity: 38.2%
PC-3 [33]
  Activity: 12.8%
PC-3 [34]
  Activity: Active
PC-3 [35]
  Activity: 11.9%
PC-3 [36]
  Activity: 19.8%
PC-3 [37]
  Activity: 7.4%
PC-3 [30]
  Activity: 8.3%
PC-3 [38]
  Activity: Active
